pIC50: −log10 of the molar value.
system: Cucumis sativus; assay: Herbicidal activity against Cucumis sativus (cucumber) seeds assessed as inhibition of cucumber root at 28 degC for 3 days with 10 hr of lighting and 14 h in the dark; type: functional, organism-based
How it was run: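 Compound dissolved in acetone with a drop of Tween 80, then diluted with water to the required concentrations. Five mL was applied to filter paper in Petri dishes, with 10 cucumber seeds pre-soaked in water for 6 h. Taproot length was read at 72 h as percent inhibition versus control. Three replicates at each of five or six concentrations; IC50 by log-probit regression.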

| SMILES | pIC50 |
| --- | --- |
| COP(=O)(OC)C(C)OC(=O)COc1ccc(Cl)cc1 (stereo not drawn) | 6.37 |
| COP(=O)(OC)C(C)OC(=O)COc1ccc(Cl)cc1C (stereo not drawn) | 6.36 |
| COP(=O)(OC)C(C)OC(=O)COc1ccc(Cl)c(C)c1 (stereo not drawn) | 5.53 |
| COP(=O)(OC)C(C)OC(=O)COc1cc(C)ccc1Cl (stereo not drawn) | 4.31 |
| COP(=O)(OC)C(C)OC(=O)COc1cccc(Cl)c1Cl (stereo not drawn) | 3.68 |
| COP(=O)(OC)C(C)OC(=O)COc1cccc(F)c1 (stereo not drawn) | 3.95 |
| COP(=O)(OC)C(C)OC(=O)COc1ccc(F)cc1 (stereo not drawn) | 5.82 |
| COP(=O)(OC)C(OC(=O)COc1cccc(F)c1)C(Cl)(Cl)Cl (stereo not drawn) | 4.08 |
| COP(=O)(OC)C(OC(=O)COc1ccc(F)cc1)C(Cl)(Cl)Cl (stereo not drawn) | 5.93 |
| COP(=O)(OC)C(OC(=O)COc1ccc(Cl)cc1)C(Cl)(Cl)Cl (stereo not drawn) | 6.14 |
| COP(=O)(OC)C(OC(=O)COc1c(Cl)cccc1Cl)C(Cl)(Cl)Cl (stereo not drawn) | 3.94 |
| COP(=O)(OC)C(OC(=O)COc1cccc(Cl)c1Cl)C(Cl)(Cl)Cl (stereo not drawn) | 4.15 |
| COP(=O)(OC)C(OC(=O)COc1ccc(Cl)cc1C)C(Cl)(Cl)Cl (stereo not drawn) | 6.40 |
| COP(=O)(OC)C(OC(=O)COc1ccc(Cl)c(C)c1)C(Cl)(Cl)Cl (stereo not drawn) | 5.46 |
| COP(=O)(OC)C(OC(=O)COc1cc(C)ccc1Cl)C(Cl)(Cl)Cl (stereo not drawn) | 4.12 |
| COP(=O)(OC)C(OC(=O)COc1cccc(C(F)(F)F)c1)c1cccc(Cl)c1 (stereo not drawn) | 4.84 |
| COP(=O)(OC)C(OC(=O)COc1cccc(C(F)(F)F)c1)c1ccc(Cl)c(Cl)c1 (stereo not drawn) | 5.08 |
| COP(=O)(OC)C(OC(=O)COc1cccc(C(F)(F)F)c1)c1ccc(C)cc1 (stereo not drawn) | 5.13 |
| COP(=O)(O)C(OC(=O)COc1ccc(Cl)cc1Cl)c1ccco1 (stereo not drawn) | 6.35 |
| COP(=O)(O)C(OC(=O)COc1ccc(Cl)cc1Cl)c1ccccn1 (stereo not drawn) | 6.24 |

| SMILES | pIC50 |
| --- | --- |
| COP(=O)(O)C(OC(=O)COc1ccc(Cl)cc1Cl)c1ccccc1 (stereo not drawn) | 6.02 |
| COP(=O)(O)C(OC(=O)COc1ccc(Cl)cc1Cl)c1ccccc1Cl (stereo not drawn) | 6.04 |
| COP(=O)(O)C(OC(=O)COc1ccc(Cl)cc1Cl)c1ccc(Cl)cc1 (stereo not drawn) | 5.88 |
| COP(=O)(O)C(OC(=O)COc1ccc(Cl)cc1Cl)c1ccc(Cl)cc1Cl (stereo not drawn) | 5.99 |
| COP(=O)(O)C(OC(=O)COc1ccc(Cl)cc1Cl)c1ccc(Cl)c(Cl)c1 (stereo not drawn) | 6.05 |
| COc1ccc(C(OC(=O)COc2ccc(Cl)cc2Cl)P(=O)(O)OC)cc1 (stereo not drawn) | 6.02 |
| COP(=O)(O)C(OC(=O)COc1ccc(Cl)cc1Cl)c1ccc(F)cc1 (stereo not drawn) | 6.11 |
| COP(=O)(O)C(OC(=O)COc1ccc(Cl)cc1Cl)c1cccc([N+](=O)[O-])c1 (stereo not drawn) | 5.91 |
| COP(=O)(O)C(OC(=O)COc1ccc(Cl)cc1Cl)c1ccc(C)cc1 (stereo not drawn) | 5.87 |
| COP(=O)(OC)C(C)OC(=O)COc1c(Cl)cccc1Cl (stereo not drawn) | 4.00 |
| COP(=O)(OC)C(OC(=O)COc1cccc(F)c1)c1cccs1 (stereo not drawn) | 3.90 |
| COP(=O)(OC)C(OC(=O)COc1ccc(F)cc1)c1cccs1 (stereo not drawn) | 5.58 |
| COP(=O)(OC)C(OC(=O)COc1ccc(Cl)cc1Cl)c1cccs1 (stereo not drawn) | 6.55 |
| COP(=O)(OC)C(OC(=O)COc1ccc(Cl)cc1)c1cccs1 (stereo not drawn) | 6.24 |
| COP(=O)(OC)C(OC(=O)COc1c(Cl)cccc1Cl)c1cccs1 (stereo not drawn) | 3.75 |
| COP(=O)(OC)C(OC(=O)COc1cccc(Cl)c1Cl)c1cccs1 (stereo not drawn) | 3.23 |
| COP(=O)(OC)C(OC(=O)COc1ccc(Cl)cc1C)c1cccs1 (stereo not drawn) | 6.33 |
| COP(=O)(OC)C(OC(=O)COc1ccc(Cl)c(C)c1)c1cccs1 (stereo not drawn) | 5.63 |
| COP(=O)(OC)C(OC(=O)COc1cc(C)ccc1Cl)c1cccs1 (stereo not drawn) | 4.29 |
| COP(=O)(OC)C(OC(=O)COc1cccc(F)c1)c1ccccc1 (stereo not drawn) | 3.95 |

| SMILES | pIC50 |
| --- | --- |
| COP(=O)(OC)C(OC(=O)COc1ccc(F)cc1)c1ccccc1 (stereo not drawn) | 5.82 |
| COP(=O)(OC)C(OC(=O)COc1ccc(Cl)cc1)c1ccccc1 (stereo not drawn) | 6.37 |
| COP(=O)(OC)C(OC(=O)COc1c(Cl)cccc1Cl)c1ccccc1 (stereo not drawn) | 4.07 |
| COP(=O)(OC)C(OC(=O)COc1cccc(Cl)c1Cl)c1ccccc1 (stereo not drawn) | 3.64 |
| COP(=O)(OC)C(OC(=O)COc1ccc(Cl)cc1C)c1ccccc1 (stereo not drawn) | 6.45 |
| COP(=O)(OC)C(OC(=O)COc1ccc(Cl)c(C)c1)c1ccccc1 (stereo not drawn) | 5.59 |
| COP(=O)(OC)C(OC(=O)COc1cc(C)ccc1Cl)c1ccccc1 (stereo not drawn) | 4.14 |
| COP(=O)(OC)C(OC(=O)COc1cccc(C(F)(F)F)c1)c1ccccc1Cl (stereo not drawn) | 5.10 |
| COP(=O)(OC)C(OC(=O)COc1cccc(C(F)(F)F)c1)c1ccc(Cl)cc1 (stereo not drawn) | 5.16 |
| COP(=O)(OC)C(OC(=O)COc1cccc(F)c1)c1ccco1 (stereo not drawn) | 4.17 |
| COP(=O)(OC)C(OC(=O)COc1ccc(F)cc1)c1ccco1 (stereo not drawn) | 5.74 |
| COP(=O)(OC)C(OC(=O)COc1ccc(Cl)cc1)c1ccco1 (stereo not drawn) | 6.19 |
| COP(=O)(OC)C(OC(=O)COc1ccc(Cl)cc1Cl)c1ccco1 (stereo not drawn) | 6.47 |
| COP(=O)(OC)C(OC(=O)COc1c(Cl)cccc1Cl)c1ccco1 (stereo not drawn) | 3.49 |
| COP(=O)(OC)C(OC(=O)COc1cccc(Cl)c1Cl)c1ccco1 (stereo not drawn) | 3.35 |
| COP(=O)(OC)C(OC(=O)COc1ccc(Cl)cc1C)c1ccco1 (stereo not drawn) | 5.42 |
| COP(=O)(OC)C(OC(=O)COc1ccc(Cl)c(C)c1)c1ccco1 (stereo not drawn) | 5.44 |
| COP(=O)(OC)C(OC(=O)COc1cc(C)ccc1Cl)c1ccco1 (stereo not drawn) | 4.06 |
